Data from ChEMBL document CHEMBL1153991, “Anthranilamide-based N,N-dialkylbenzamidines as potent and orally bioavailable factor Xa inhibitors: P4 SAR” (Bioorg Med Chem Lett, 2009).
pIC50: −log10 of the molar value.

Legend:
Coagulation factor X = Coagulation factor X (Homo sapiens, UniProt P00742); assay: Inhibition of Factor 10a
[1] = Volume of distribution in rat; type: ADME, organism-based; conditions: in vivo
Plasma = assay: Anticoagulant activity in human plasma assessed as concentration required to double the thrombin generation time; type: functional
[2] = Oral bioavailability in rat; type: ADME, organism-based; conditions: in vivo
[3] = Clearance in Sprague-Dawley rat at 0.4 mg/kg, iv and 6 mg/kg, po; type: ADME, organism-based; conditions: in vivo
How it was run: (§1)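 Sprague–Dawley rats dosed 0.4 mg/kg IV and 6 mg/kg PO. Derived PK parameters: F (%), t1/2 (h), CL (mL/min/kg), Vd (L/kg).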

[4] = Oral bioavailability in Sprague-Dawley rat at 6 mg/kg; type: ADME, organism-based; conditions: in vivo; how it was run: as §1
[5] = Volume of distribution in Sprague-Dawley rat at 0.4 mg/kg, iv and 6 mg/kg, po; type: ADME, organism-based; conditions: in vivo; how it was run: as §1
[6] = Protein binding in human plasma; type: ADME, cell-free; conditions: read-out: PB (converted)
How it was run: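 Plasma protein binding measured by ultrafiltration. Working solution added 1/100 to EDTA human plasma to a final 10 µM, incubated 37 °C for 30 min. Triplicate aliquots were centrifuged through filter devices for 25 min at 32 °C. Filtrate was mixed with acetonitrile containing internal standard and quantified by LC/MS/MS against standards prepared in ultrafiltered plasma.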

[7] = Half life in Sprague-Dawley rat at 0.4 mg/kg, iv and 6 mg/kg, po; type: ADME, organism-based; conditions: in vivo; how it was run: as §1
[8] = Inhibition of trypsin
Prothrombin = Prothrombin (Homo sapiens, UniProt P00734); assay: Inhibition of thrombin
[9] = target: Vitamin K-dependent protein C (Homo sapiens) (UniProt P04070); assay: Inhibition of activated protein C
Plasminogen = Plasminogen (Homo sapiens, UniProt P00747); assay: Inhibition of plasmin
[10] = target: Tissue-type plasminogen activator (Homo sapiens, UniProt P00750); assay: Inhibition of tissue plasminogen activator
[11] = Inhibition of kallikrein
[12] = Clearance in Beagle dog at 0.1 mg/kg, iv and 0.5 mg/kg, po; type: ADME, organism-based, Canis lupus familiaris; conditions: in vivo
How it was run: (§2)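 Beagle dogs dosed 0.1 mg/kg IV and 0.5 mg/kg PO. Derived PK parameters: F (%), t1/2 (h), CL (mL/min/kg), Vd (L/kg).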

[13] = Half life in Beagle dog at 0.1 mg/kg, iv and 0.5 mg/kg, po; conditions: in vivo
[14] = Oral bioavailability in Beagle dog at 0.5 mg/kg; type: ADME, organism-based, Canis lupus familiaris; conditions: in vivo; how it was run: as §2
[15] = Volume of distribution in Beagle dog at 0.1 mg/kg, iv and 0.5 mg/kg, po; type: ADME, organism-based, Canis lupus familiaris; conditions: in vivo; how it was run: as §2

Sequence of Coagulation factor X (P00742 41-179 limits assumed): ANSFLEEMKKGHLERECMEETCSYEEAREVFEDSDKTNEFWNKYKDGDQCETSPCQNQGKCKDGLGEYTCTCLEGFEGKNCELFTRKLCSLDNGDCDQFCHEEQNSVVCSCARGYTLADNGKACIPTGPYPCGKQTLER
Sequence of Coagulation factor X (P00742 235-488 limits assumed): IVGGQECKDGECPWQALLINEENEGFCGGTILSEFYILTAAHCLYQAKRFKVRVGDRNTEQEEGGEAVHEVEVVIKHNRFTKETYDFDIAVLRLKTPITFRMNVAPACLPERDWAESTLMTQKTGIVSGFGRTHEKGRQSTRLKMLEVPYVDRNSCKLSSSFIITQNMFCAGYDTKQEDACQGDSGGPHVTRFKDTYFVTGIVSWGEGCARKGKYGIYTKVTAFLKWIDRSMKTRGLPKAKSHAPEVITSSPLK
Sequence of Tissue-type plasminogen activator (P00750 whole entry): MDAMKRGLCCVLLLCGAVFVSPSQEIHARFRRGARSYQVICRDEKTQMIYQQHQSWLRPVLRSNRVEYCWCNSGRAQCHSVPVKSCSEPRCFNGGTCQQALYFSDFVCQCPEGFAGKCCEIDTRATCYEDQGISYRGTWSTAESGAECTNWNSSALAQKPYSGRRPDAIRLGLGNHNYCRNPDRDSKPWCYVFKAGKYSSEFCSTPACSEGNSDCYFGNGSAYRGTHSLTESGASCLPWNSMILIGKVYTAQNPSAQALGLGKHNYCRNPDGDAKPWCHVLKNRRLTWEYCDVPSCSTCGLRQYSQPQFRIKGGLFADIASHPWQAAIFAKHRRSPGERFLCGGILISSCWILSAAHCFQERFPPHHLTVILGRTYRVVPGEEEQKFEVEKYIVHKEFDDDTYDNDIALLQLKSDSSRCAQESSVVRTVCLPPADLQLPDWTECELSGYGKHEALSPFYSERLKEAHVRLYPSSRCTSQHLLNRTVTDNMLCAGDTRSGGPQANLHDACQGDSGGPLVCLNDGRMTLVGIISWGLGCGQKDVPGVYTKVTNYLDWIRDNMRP
Sequence of Plasminogen (P00747 97-580 limits assumed): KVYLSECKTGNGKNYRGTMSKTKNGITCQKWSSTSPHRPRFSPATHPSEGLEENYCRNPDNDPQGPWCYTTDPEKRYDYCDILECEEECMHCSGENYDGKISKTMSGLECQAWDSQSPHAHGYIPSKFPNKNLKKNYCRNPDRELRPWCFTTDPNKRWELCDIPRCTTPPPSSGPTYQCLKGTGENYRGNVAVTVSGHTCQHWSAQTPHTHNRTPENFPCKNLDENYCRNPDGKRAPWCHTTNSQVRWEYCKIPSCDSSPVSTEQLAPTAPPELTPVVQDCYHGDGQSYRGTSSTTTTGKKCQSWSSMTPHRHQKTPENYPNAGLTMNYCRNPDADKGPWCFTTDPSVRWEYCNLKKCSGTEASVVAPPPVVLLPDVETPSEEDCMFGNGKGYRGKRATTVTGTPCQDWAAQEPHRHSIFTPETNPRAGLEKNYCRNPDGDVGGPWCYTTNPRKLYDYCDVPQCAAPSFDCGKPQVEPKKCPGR
Sequence of Plasminogen (P00747 581-810 limits assumed): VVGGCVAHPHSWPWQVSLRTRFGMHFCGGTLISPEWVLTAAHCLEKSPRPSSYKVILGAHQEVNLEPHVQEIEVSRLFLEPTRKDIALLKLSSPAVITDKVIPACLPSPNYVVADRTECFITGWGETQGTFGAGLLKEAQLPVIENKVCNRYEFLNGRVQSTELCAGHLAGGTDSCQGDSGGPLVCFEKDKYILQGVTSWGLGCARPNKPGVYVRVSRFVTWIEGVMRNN

N=C(c1ccc(C(=O)Nc2ccccc2C(=O)Nc2ccc(Cl)cn2)cc1)N1CCSCC1
pIC50 (Coagulation factor X): 7.92

N=C1OCCN1Cc1ccc(C(=O)Nc2ccc(Cl)cc2C(=O)Nc2ccc(Cl)cn2)cc1
Vd [1]: 13.6 L/kg
Activity (Plasma): 0.56 µM

NS(=O)(=O)c1ccccc1-c1ccc(C(=O)Nc2ccccc2C(=O)Nc2ccc(Cl)cn2)cc1
Activity (Plasma): >5 µM
bioavailability [2]: 35%

CCN(CC)C(=N)c1ccc(C(=O)Nc2ccccc2C(=O)Nc2ccc(Cl)cn2)cc1
pIC50 (Coagulation factor X): 8.00

CCCN(C)C(=N)c1ccc(C(=O)Nc2ccccc2C(=O)Nc2ccc(Cl)cn2)cc1
pIC50 (Coagulation factor X): 8.05

N=C(c1ccc(C(=O)Nc2ccccc2C(=O)Nc2ccc(Cl)cn2)cc1)N1CCCCC1
Activity (Plasma): 0.36 µM
clearance [3]: 32.2 mL/min/kg
bioavailability [4]: 18%
pIC50 (Coagulation factor X): 8.52
Vd [5]: 16.7 L/kg
fraction unbound [6]: 0.11
half-life [7]: 6 h

N=C(c1ccc(C(=O)Nc2ccccc2C(=O)Nc2ccc(Cl)cn2)cc1)N1CCC1
pIC50 (Coagulation factor X): 8.10

N=C(NO)c1ccc(C(=O)Nc2ccccc2C(=O)Nc2ccc(Cl)cn2)cc1
pIC50 (Coagulation factor X): 7.46

N=C(c1ccc(C(=O)Nc2ccccc2C(=O)Nc2ccc(Cl)cn2)cc1)N1CCNCC1
pIC50 (Coagulation factor X): 7.42

N=C(c1ccc(C(=O)Nc2ccccc2C(=O)Nc2ccc(Cl)cn2)cc1)N1CCCC1
pIC50 (Coagulation factor X): 8.10

N=C1NCCN1Cc1ccc(C(=O)Nc2ccc(Cl)cc2C(=O)Nc2ccc(Cl)cn2)cc1
Activity (Plasma): 0.58 µM
bioavailability [2]: < 1%

CN1CCN(C(=N)c2ccc(C(=O)Nc3ccccc3C(=O)Nc3ccc(Cl)cn3)cc2)CC1
pIC50 (Coagulation factor X): 6.15

N=C(c1ccc(C(=O)Nc2ccccc2C(=O)Nc2ccc(Cl)cn2)cc1)N1CCS(=O)(=O)CC1
pIC50 (Coagulation factor X): 6.59

N=C(N)c1ccc(C(=O)Nc2ccccc2C(=O)Nc2ccc(Cl)cn2)cc1
pIC50 [8]: < 5.00
bioavailability [2]: < 5%
pIC50 (Coagulation factor X): 8.40
pIC50 (Prothrombin): < 5.00
pIC50 [9]: < 5.00
pIC50 (Plasminogen): < 5.00
pIC50 [10]: < 5.00
pIC50 [11]: 5.31

O=C(Nc1ccccc1C(=O)Nc1ccc(Cl)cn1)c1ccc(C2=NCCN2)cc1
pIC50 (Coagulation factor X): 6.50

CONC(=N)c1ccc(C(=O)Nc2ccccc2C(=O)Nc2ccc(Cl)cn2)cc1
pIC50 (Coagulation factor X): 6.54

N=C(c1ccc(C(=O)Nc2ccccc2C(=O)Nc2ccc(Cl)cn2)cc1)N1CCOCC1
pIC50 (Coagulation factor X): 8.15

CN(C)NC(=N)c1ccc(C(=O)Nc2ccccc2C(=O)Nc2ccc(Cl)cn2)cc1
pIC50 (Coagulation factor X): 7.52

O=C(Nc1ccccc1C(=O)Nc1ccc(Cl)cn1)c1ccc(C2=NCCCN2)cc1
pIC50 (Coagulation factor X): 6.65

CN1CCN=C1c1ccc(C(=O)Nc2ccccc2C(=O)Nc2ccc(Cl)cn2)cc1
Activity (Plasma): 1.1 µM
clearance [3]: 7.1 mL/min/kg
bioavailability [4]: 22%
clearance [12]: 49.6 mL/min/kg
pIC50 (Coagulation factor X): 7.70
half-life [13]: 2.2 h
bioavailability [14]: 50%
Vd [5]: 3.7 L/kg
Vd [15]: 9.2 L/kg
fraction unbound [6]: 0.18
half-life [7]: > 6 h

CCN1CCN=C1c1ccc(C(=O)Nc2ccccc2C(=O)Nc2ccc(Cl)cn2)cc1
pIC50 (Coagulation factor X): 7.19

N=C(NN)c1ccc(C(=O)Nc2ccccc2C(=O)Nc2ccc(Cl)cn2)cc1
pIC50 (Coagulation factor X): 7.60

CCN(C)C(=N)c1ccc(C(=O)Nc2ccccc2C(=O)Nc2ccc(Cl)cn2)cc1
pIC50 (Coagulation factor X): 8.22

CN(C)C(=N)c1ccc(C(=O)Nc2ccccc2C(=O)Nc2ccc(Cl)cn2)cc1
Activity (Plasma): 0.54 µM
clearance [3]: 16.8 mL/min/kg
clearance [12]: 45.7 mL/min/kg
half-life [13]: 3.5 h
bioavailability [14]: 69%
Vd [5]: 6.3 L/kg
Vd [15]: 13.7 L/kg
fraction unbound [6]: 0.27
half-life [7]: 4.3 h

CN1CCCN=C1c1ccc(C(=O)Nc2ccccc2C(=O)Nc2ccc(Cl)cn2)cc1
pIC50 (Coagulation factor X): 7.11

CNC(=N)c1ccc(C(=O)Nc2ccccc2C(=O)Nc2ccc(Cl)cn2)cc1
pIC50 (Coagulation factor X): 7.64

CCNC(=N)c1ccc(C(=O)Nc2ccccc2C(=O)Nc2ccc(Cl)cn2)cc1
pIC50 (Coagulation factor X): 7.03
